The values that follow come from ChEMBL document CHEMBL1122709, “Synthesis and biological activity of a new class of cytotoxic agents: N-(3-oxoprop-1-enyl)-substituted pyrimidines and purines” (J Med Chem, 1984).

Series [1] relates to HeLa. As to the kind of experiment: Inhibition of macromolecular synthesis in HeLa cells assayed by the incorporation of radioactive uridine into RNA. Type of series: functional, cell-based. The settings on record: Homo sapiens. In a few lines: (§1)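 HeLa S3 suspension culture in MEM with 5% fetal calf serum and 2 mM L-glutamine. Cells incubated with 0.5 μCi of labeled precursor: [methyl-3H]thymidine for DNA, [5,6-3H]uridine (40 Ci/mmol) for RNA, L-[4,5-3H]leucine (56 Ci/mmol) for protein. Synthesis rate taken as precursor uptake into cold TCA-insoluble material.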

Series [2] relates to HeLa. The experiment in a line: Inhibition of macromolecular synthesis in HeLa cells assayed by the incorporation of radioactive leucine into protein. The format is functional, cell-based. The settings on record: Homo sapiens. Put shortly:
as §1

Series [3] deals with HeLa. As to the kind of experiment: Inhibition of macromolecular synthesis in HeLa cells assayed by the incorporation of radioactive thymidine into DNA. As to conditions: Homo sapiens. Type of series: functional, cell-based. Put shortly:
as §1

Series [4] relates to HeLa. As to the kind of experiment: Inhibition of HeLa cells growth (cytotoxicity). Type of series: functional. The settings on record: Homo sapiens, read-out: ID50 (the source's name). Put shortly:
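HeLa cells in complete medium, grown to 1.7 × 10^5/mL (100 mL culture). Incubated 16 h with varying concentrations of inhibitor, then growth inhibition assessed.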

Series [5] is described as follows: Compound was evaluated for its half-life when nucleophile was added in solution buffered at pH 7.2 in the presence of aminoethanol. The format is ADME. As to conditions: buffered solution with added nucleophile (aminoethanol). Put shortly: (§2)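 Half-life of each compound measured in aqueous solution buffered at pH 7.2 with a nucleophile, glutathione or aminoethanol, added. Reaction followed kinetically as disappearance of the propenal.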

The nature of series [6]: Compound was evaluated for its half-life when nucleophile was added in solution buffered at pH 7.2 in the presence of glutathione. The format is ADME. The settings on record: buffered solution with added nucleophile (glutathione). In a few lines: as §2

For `N#C/C=C/n1c(=O)ccn([C@H]2C[C@H](O)[C@@H](CO)O2)c1=O`, the IC50 is 100 µM in the series with HeLa [1], over 100 µM with HeLa [2] and 100 µM in the series with HeLa [3].
For `CC(=O)/C=C/n1c(=O)ccn([C@H]2C[C@H](O)[C@@H](CO)O2)c1=O`, the IC50 was 6 µM with HeLa [1], 6 µM with HeLa [4], over 100 µM in the series on HeLa [2] and 1.5 µM in the series on HeLa [3].
Take `O=C/C=C/n1cc(C(F)(F)F)c(=O)[nH]c1=O`: the values for the IC50 with HeLa [1], in the series on HeLa [2] and with HeLa [3] were over 100 µM, 80 µM and 60 µM, respectively.
On to `Cc1cn([C@H]2C[C@H](O)[C@@H](CO)O2)c(=O)n(/C=C/C=O)c1=O`, for which the half-life in series [5] was 25 h; in series [6], 8 min. Also, the IC50 came out at 20 µM in the series with HeLa [1], 1 µM in the series with HeLa [4], 15 µM in the series on HeLa [2] and 0.5 µM with HeLa [3].
For `Nc1ccn(/C=C/C=O)c(=O)n1`, the IC50 in the series on HeLa [1] is over 100 µM; with HeLa [4], 15 µM; in the series on HeLa [2] it was over 100 µM; with HeLa [3], over 100 µM.
As to `O=C/C=C/n1c(=O)ccn(C2O[C@H](CO)[C@@H](O)[C@H]2O)c1=O` (stereo partly drawn), the IC50 in the series on HeLa [1] was 3 µM; in the series with HeLa [4], 9 µM; in the series on HeLa [2], over 100 µM; in the series on HeLa [3], 10 µM.
For `Cc1cn([C@@H]2O[C@H](CO)[C@@H](O)[C@@H]2O)c(=O)n(/C=C/C=O)c1=O`, the IC50 with HeLa [1] is 100 µM; with HeLa [4], 40 µM; in the series on HeLa [2] it was over 100 µM; in the series on HeLa [3], 40 µM.
`O=C/C=C/n1c(=O)ccn([C@H]2C[C@H](O)[C@@H](CO)O2)c1=O`: the IC50 stood at 15 µM in the series on HeLa [1], 1 µM in the series on HeLa [4], 15 µM with HeLa [2] and 0.8 µM with HeLa [3].
As for `Nc1nc(O)c2ncn(/C=C/C=O)c2n1`, the IC50 with HeLa [1] is 50 µM; with HeLa [4] it was 24 µM; with HeLa [2], over 100 µM; in the series with HeLa [3] it was over 100 µM.
In the case of `Nc1ncnc2c1ncn2/C=C/C=O`, the half-life in series [5] is 15 h; in series [6], 2.1 min. Moreover, the IC50 in the series on HeLa [1] was over 100 µM; in the series with HeLa [4], 2 µM; in the series on HeLa [2] it was over 100 µM; with HeLa [3] it was 30 µM.
As for `O=C/C=C/n1cc(CO)c(=O)[nH]c1=O`, the IC50 with HeLa [1], with HeLa [2] and in the series with HeLa [3] was over 100 µM in each case.
In the case of `Cc1cn([C@H]2C[C@H](O)[C@@H](CO)O2)c(=O)n(/C=C/CO)c1=O`, the IC50 was 5 µM with HeLa [1], 60 µM in the series on HeLa [4], over 100 µM with HeLa [2] and 5 µM with HeLa [3].
Take `Cc1cn(COCCO)c(=O)n(/C=C/C=O)c1=O`: the IC50 came to 20 µM in the series with HeLa [1], 6 µM in the series with HeLa [4], 20 µM with HeLa [2] and 20 µM with HeLa [3].
With `O=C/C=C/n1ccc(=O)[nH]c1=O`, the IC50 is 30 µM in the series on HeLa [1], 4 µM in the series on HeLa [4], 30 µM in the series with HeLa [2] and 30 µM in the series on HeLa [3].
Consider `Cc1cn(C)c(=O)n(/C=C/C=O)c1=O`, for which the IC50 came to 15 µM with HeLa [1], 3 µM in the series on HeLa [4], 15 µM in the series with HeLa [2] and 10 µM in the series on HeLa [3].
With `CC(=O)/C=C/n1cc(C)c(=O)[nH]c1=O`, the IC50 in the series on HeLa [1], in the series with HeLa [2] and with HeLa [3] was over 100 µM throughout.
Take `CCOC(=O)/C=C/n1cnc2c(N)ncnc21`: the results for the IC50 in the series with HeLa [1], with HeLa [2] and in the series with HeLa [3] were 100 µM, 100 µM and 60 µM, respectively.
Regarding `Cc1cn(/C=C/C=O)c(=O)[nH]c1=O`, the half-life is 18 h in series [5] and 3.5 min in series [6]. Besides, the IC50 with HeLa [1] amounted to 100 µM; in the series with HeLa [4], 1 µM; in the series on HeLa [2], 25 µM; in the series on HeLa [3] it was 23 µM.
`Cc1cn(/C=C/CO)c(=O)[nH]c1=O`: the IC50 with HeLa [1], with HeLa [2] and with HeLa [3] was over 100 µM each time.
As to `Cc1cn([C@@H]2O[C@H](CO)[C@@H](O)[C@H]2O)c(=O)n(/C=C/C=O)c1=O`, the IC50 in the series on HeLa [1] is 100 µM; in the series on HeLa [2], over 100 µM; in the series with HeLa [3], over 100 µM.
With `Cc1cn(/C=C/C#N)c(=O)[nH]c1=O`, the IC50 in the series with HeLa [1], in the series on HeLa [2] and in the series with HeLa [3] was over 100 µM throughout.
In the case of `Cc1cn(/C=C/C=N/O)c(=O)[nH]c1=O`, the IC50 in the series with HeLa [1], in the series on HeLa [2] and in the series on HeLa [3] was over 100 µM in each case.
Regarding `O=C/C=C/n1c(=O)c(I)cn([C@H]2C[C@H](O)[C@@H](CO)O2)c1=O`, the IC50 in the series with HeLa [1] turned out to be 80 µM; in the series with HeLa [4], 20 µM; with HeLa [2], 15 µM; in the series with HeLa [3], 0.3 µM.
`O=C/C=C/n1cc(F)c(=O)[nH]c1=O`: the IC50 in the series on HeLa [1] was 90 µM; in the series with HeLa [4], 3 µM; in the series on HeLa [2] it was 40 µM; with HeLa [3], 60 µM.
